Assay results of several laboratories.
Each line is one published result; the experiments were not run side by side.
rep methyltransferase: Replicase polyprotein 1ab, methyltransferase (rep, Severe acute respiratory syndrome coronavirus 2, UniProt P0DTD1)
rep main protease: Replicase polyprotein 1ab, main protease (rep, Severe acute respiratory syndrome coronavirus 2, UniProt P0DTD1)
FABP1: Fatty acid-binding protein, liver (FABP1, Homo sapiens, UniProt P07148)

SMILES	target	read-out	mode	method	setting	endpoint	result
COc1ncc(-c2ccc3nccc(-c4ccnnc4)c3c2)cc1NS(=O)(=O)c1ccc(F)cc1F	rep methyltransferase	enzyme activity	inhibitor	–	–	IC50	~100 µM
O=c1c(O)c(-c2ccc(O)cc2)oc2c(O)c(O)cc(O)c12	rep main protease	enzyme activity	inhibitor	–	with preincubation	IC50	< 10 µM
CN1C(=O)/C(=N\Nc2ncc(-c3cc4ccccc4oc3=O)s2)c2cc(Cl)ccc21	Alpha-glucosidase MAL12 (MAL12, Saccharomyces cerevisiae S288c, UniProt P53341)	enzyme activity	inhibitor	absorbance	–	IC50	112 µM
CCNS(=O)(=O)C(F)(F)C(F)(F)C(F)(F)C(F)(F)C(F)(F)C(F)(F)C(F)(F)C(F)(F)F	FABP1	ligand displacement	–	fluorescence	–	Kd	16.6 µM
COc1cc2c(cc1OC)CN(CCc1ccc(NC(=O)c3cccc4c(=O)c5cccc(OC)c5[nH]c34)cc1)CC2	Histamine H2 receptor (HRH2, Homo sapiens, UniProt P25021)	cell-free assay	–	–	–	Ki	1.1 µM
CC1(C)O[C@@H]2C[C@H]3[C@@H]4CCC5=CC(=O)C=C[C@]5(C)[C@H]4[C@@H](O)C[C@]3(C)[C@]2(C(=O)CO)O1	rep main protease	enzyme activity	inhibitor	–	–	IC50	71.4 µM
O=C(O)c1cc(O)c(O)c(O)c1	rep main protease	binding	–	MST	–	Kd	3.95 µM
CC1CC(c2ccc(S(N)(=O)=O)cc2)=NN1c1ccc(C#N)c(Cl)c1 (centres unmarked)	rep methyltransferase	enzyme activity	inhibitor	–	–	IC50	> 100 µM
CC(=O)[C@@]1(O)CC[C@H]2[C@@H]3C[C@H](C)C4=CC(=O)C=C[C@]4(C)[C@@]3(F)[C@@H](O)C[C@@]21C	rep main protease	enzyme activity	inhibitor	–	–	IC50	60.6 µM
NS(=O)(=O)C(F)(F)C(F)(F)C(F)(F)C(F)(F)C(F)(F)C(F)(F)C(F)(F)C(F)(F)F	FABP1	ligand displacement	–	fluorescence	–	Kd	5.87 µM
CCOC(=O)c1ccc(OC(=O)CCCCCN=C(N)N)cc1	Kallikrein-12 (Homo sapiens, UniProt Q9UKR0)	enzyme activity	inhibitor	–	–	IC50	0.0357 µM
